The results in this text go back to publication PMC10568112 (Journal of Pharmaceutical Analysis, 2023).

Each structure is given as a SMILES string. Read-outs that look alike come from different tables or passages of the source.

Data set [1] deals with carboxylesterase of gut microbiota. Type of data set: in vitro ADME, Balb/c mice. The note with it: for inhibition rate of tyrosol production: 120 min, SNZ 10 μg/mL, vs control group. In a few lines: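 Gut bacteria incubations were set up as for the microbial metabolism assay, with test compound at a final 10 μg/mL. The carboxylesterase inhibitor BNPP was added at 1, 5 or 10 mM; cultures without BNPP served as control. Incubation was at 37 °C for 0, 15, 30, 60, 90 and 120 min. Inhibition of tyrosol production at 120 min was expressed relative to control.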

Data set [2] has as its system gut microbiota (intestinal bacteria incubation system). As to the kind of experiment: Metabolism of SNZ by intestinal bacteria in vitro. The note with it: SNZ 10 μg/mL; for course of metabolite content in intestinal bacteria incubation: 0-2 h. Type of data set: in vitro ADME, Balb/c mice. The essentials: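 Contents of male Balb/c intestine were mixed 1:30 (w/v) in anaerobic medium, kept under N2 and pre-incubated 30 min at 37 °C. Test compound was present at a final 10 μg/mL, and inactivated bacteria medium served as negative control. Shaking at 37 °C, 200 rpm was done in two separate runs: 0, 1, 2, 6, 12 and 24 h, then 0, 15, 30, 60, 90 and 120 min. Parent and metabolite contents were followed over time.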

Data set [3] can be described thus: Pharmacokinetics after oral SNZ in normal Balb/c mice and pseudo-germfree. It is filed as in vivo. The note with it: oral SNZ 109.2 mg/kg; for Cmax / half-life / Tmax: Balb/c, mouse, po, 109.2 mg/kg; for Cmax / half-life / Tmax / AUC(0−t) / AUC(0−∞): plasma, mean.
Data set [4] is described as follows: Tissue distribution after oral SNZ in tumor bearing mice. Type of data set: in vivo, Balb/c mice. The note with it: 20 min after oral SNZ 109.2 mg/kg; for tissues in which the metabolite is distributed: tumor mice. The essentials: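 Three tumour-bearing mice per group, conventional or PGF, were fasted overnight and dosed orally at 109.2 mg/kg. After 20 min they were anaesthetised with 20% urethane and PBS-perfused. Organs and tumour were homogenised in 3 volumes of PBS. 100 μL homogenate was mixed with 300 μL methanol containing glipizide (100 ng/mL), vortexed 1 min and centrifuged at 14,000 rpm for 10 min. Supernatant was analysed by HPLC-MS/MS.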

Data set [5] is described as follows: Pharmacokinetics after oral SNZ in tumor mice and PGF tumor mice. Type of data set: in vivo, Balb/c mice. The note with it: oral SNZ 109.2 mg/kg.
Where [6] appears, read: tumor mice (column head Normal), plasma, mean.
The mark [7] stands for this setting: PK parameters in PGF could not be fitted.

For the compound `O=[N+]([O-])c1ccc(OP(=O)(O)Oc2ccc([N+](=O)[O-])cc2)cc1` [BNPP, bis-p-nitrophenyl phosphate], the “effect on metabolic rate of SNZ by gut microbiota” value in data set [1] (BNPP 0, 1, 5 and 10 mM) is “inhibited in a dose-dependent manner”. The “inhibition rate of tyrosol production” value in data set [1] (BNPP 1 mM) turned out to be 81.5%; in data set [1] (BNPP 5 mM), 93.1%; in data set [1] (BNPP 10 mM), 100.0%. Also, the “prolongation of SNZ metabolism compared with control group” value in data set [1] (BNPP 10 mM, within 120 min) is listed as “approximately 60 min”.

As a reminder, the Cmax is the peak of the concentration-time curve. One may read the half-life as how long it takes for the measured level to halve. The low end stands for fast loss, the high end for slow loss. What is called Tmax is the time from dosing to the highest level. Take `OC[C@H]1O[C@@H](OCCc2ccc(O)cc2)[C@H](O)[C@@H](O)[C@@H]1O` [Salidroside, salidroside]: the “course of metabolite content in intestinal bacteria incubation” value in data set [2] was “gradually decreased”. The “highest peak concentration of metabolite in intestinal bacteria incubation” value in data set [2] (peak at 15 min) was determined as 3.29 µg/mL. Further, the Cmax in data set [3] (PGF mice) came to 82.7 ng/mL; in data set [3] (normal Balb/c mice) it was 257 ng/mL; in data set [5] (Balb/c, mouse, plasma, po, 109.2 mg/kg, cmax, PGF tumor mice, mean) it was 75 ng/mL. In addition, the half-life in data set [3] (t1/2, PGF mice) turned out to be 14.2 min; in data set [3] (t1/2, normal Balb/c mice), 90.8 min; in data set [5] (Balb/c, mouse, plasma, po, 109.2 mg/kg, t1/2, PGF tumor mice, mean) it was 20.4 min. Also, the Tmax in data set [3] (PGF mice) was 16 min; in data set [3] (normal Balb/c mice) it was 44 min; in data set [5] (Balb/c, mouse, plasma, po, 109.2 mg/kg, tmax, PGF tumor mice, mean), 18 min. For the same compound, the “AUC(0−t)” value stood at 3079.01 µg/L/min in data set [3] (PGF mice); 33814.78 µg/L/min in data set [3] (normal Balb/c mice); 2207.64 µg/L/min in data set [5] (PGF tumor mice, plasma, mean); 22373.93 µg/L/min in data set [5] (setting [6]). Further, the “AUC(0−∞)” value in data set [3] (PGF mice) is 3205.99 µg/L/min; in data set [3] (normal Balb/c mice), 36004.16 µg/L/min; in data set [5] (PGF tumor mice, plasma, mean) it was 2452.12 µg/L/min; in data set [5] (setting [6]), 23773.54 µg/L/min. The “amount detected in tumor tissue of tumor mice compared with PGF tumor mice” value in data set [4] is reported as “a large amount”. For the same compound, the “tissues in which the metabolite is distributed” value in data set [4] is listed as “liver, kidney, stomach, small intestine, etc”.

Turning to `OCCc1ccc(O)cc1` [Tyrosol, tyrosol], in data set [2], the “course of metabolite content in intestinal bacteria incubation” value is recorded as “increased gradually with incubation time”. In data set [3] (normal Balb/c mice), the concentration peaked (Cmax) at 126 ng/mL, the Tmax was 36 min, the “AUC(0−t)” value amounted to 13158.45 µg/L/min and the “AUC(0−∞)” value is 13944.89 µg/L/min. Also, the half-life in data set [3] (t1/2, normal Balb/c mice) is 110 min. For the same compound, the “plasma concentration in PGF mice compared with normal group” value in data set [3] (setting [7]) is “lower than that in the normal group”. In data set [4], the “amount detected in tumor tissue of tumor mice compared with PGF tumor mice” value was “a large amount”; the “tissues in which the metabolite is distributed” value was “liver, kidney, stomach, small intestine, heart, spleen, lung, colon, and other organs and tissues”. In addition, the “plasma exposure in tumor mice compared with PGF tumor mice” value in data set [5] (setting [7]) is given as “significantly higher”. Besides, in data set [5] (setting [6]), the “AUC(0−t)” value was found to be 8918.61 µg/L/min and the “AUC(0−∞)” value worked out at 9833.89 µg/L/min.
